Source: EPA's CvTdb concentration-time database

Legend:
rat [1] = assay: concentration in blood after dosing; negative times count back from the end of exposure; conditions: inhalation
rat [2] = assay: concentration in blood after dosing; conditions: dosed: m-xylene, 5000 ppm, dermal, duration: 4 hr, male, F344
rat [3] = assay: concentration in blood after dosing; conditions: dosed: m-xylene, 5000 ppm, dermal, duration: 4 hr, male, F344; remark: listed apart in the source
rat [4] = assay: concentration in blood after dosing; conditions: dosed: m-xylene, 5000 ppm, dermal, duration: 4 hr, male, F344; remark: listed apart in the source
rat [5] = assay: concentration in blood after dosing; conditions: dosed: m-xylene, 5000 ppm, dermal, duration: 4 hr, male, F344; remark: listed apart in the source
rat [6] = assay: concentration in blood after dosing; conditions: dosed: m-xylene, 5000 ppm, dermal, duration: 4 hr, male, F344; remark: listed apart in the source
rat [7] = assay: concentration in blood after dosing
human [8] = assay: amount in urine after dosing (umol); conditions: dosed: tert-amyl methyl ether, 38.4 ppm, inhalation, duration: 4 hr
Method in brief: (§1)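 Data points giving concentration or amount against time came from published in vivo toxicokinetic studies and from two structured collections. PubMed searching, classifier screening and manual review located the studies. Most points were digitised from plot screenshots using WebPlotDigitizer, the rest were copied from tables, and all keep their reported units.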

rat [9] = assay: amount in urine after dosing (umol); conditions: dosed: tert-amyl methyl ether, 38.4 ppm, inhalation, duration: 4 hr, F344 (Harlan Winkelmann)
Rat [10] = assay: concentration in urine after dosing; conditions: dosed: dibromoacetic acid, 40 mg/kg, oral, Male, F344
Rat [11] = assay: concentration in urine after dosing; conditions: dosed: dibromoacetic acid, oral, Male, F344
Rat [12] = assay: concentration in urine after dosing; conditions: dosed: dibromoacetic acid, 100 mg/kg, oral, Male, F344
Rat [13] = assay: concentration in urine after dosing; conditions: dosed: dibromoacetic acid, 100 mg/kg, oral, Male, F344; remark: listed apart in the source
Rat [14] = assay: concentration in urine after dosing; conditions: dosed: dibromoacetic acid, 40 mg/kg, oral, Male, F344; remark: listed apart in the source
human [15] = assay: concentration in blood after dosing; negative times count back from the end of exposure; conditions: dosed: ethylbenzene, 33 ppm, inhalation, duration: 7 hr
Method in brief: as §1

ClC(Cl)Cl [chloroform]
rat [1], dosed: chloroform, 100 ppm, duration: 360 min
Conditions | concentration in blood [µg/g]
0.4971 h | 0.55
2.006 h | 0.151

rat [1], dosed: chloroform, 100 ppm, duration: 360 min, during exposure
Conditions | concentration in blood [µg/g]
-31 s | 1.02
-5.747 h | 0.18
-5.503 h | 1.05
-4.997 h | 1.05
-3 h | 1.25

ClC(Cl)(Cl)Cl [carbon tetrachloride]
concentration in blood [ng/mL], rat [1], dosed: carbon tetrachloride, duration: 120 min
Conditions | 100 ppm | 1000 ppm
0.1277 h | 401 | 4510
0.2902 h | 401 | –
0.305 h | – | 4270
0.4232 h | 340 | –
0.4675 h | – | 4510
0.6891 h | 240 | –
0.7039 h | – | 4750
0.9551 h | 240 | –
0.9698 h | – | 3670
1.457 h | 240 | –
1.472 h | – | 2640
1.96 h | – | 2860
1.975 h | 140 | –
2.462 h | 140 | 1020
2.965 h | 140 | 1060
3.954 h | 40.1 | –
3.969 h | – | 761
4.944 h | 40.1 | –
4.974 h | – | 701
5.979 h | 20 | –
5.993 h | – | 441
7.013 h | – | 220
7.988 h | – | 220
8.993 h | – | 240
9.983 h | – | 160
194 s | – | 6310
247 s | 501 | 5190

rat [1], dosed: carbon tetrachloride, duration: 120 min, during exposure
Conditions | concentration in blood [ng/mL]
-179 s, 1000 ppm | 11200
-125 s, 100 ppm | 681
-1.941 h, 1000 ppm | 5690
-1.867 h, 1000 ppm | 7110
-1.852 h, 100 ppm | 441
-1.793 h, 100 ppm | 601
-1.69 h, 100 ppm | 741
-1.675 h, 1000 ppm | 7550
-1.527 h, 100 ppm | 481
-1.498 h, 1000 ppm | 6170
-1.276 h, 1000 ppm | 7510
-1.261 h, 100 ppm | 421
-1.054 h, 1000 ppm | 6930
-1.025 h, 100 ppm | 561
-0.8032 h, 100 ppm | 601
-0.7884 h, 1000 ppm | 7730
-0.5668 h, 1000 ppm | 8190
-0.5372 h, 100 ppm | 461
-0.3008 h, 100 ppm | 881
-0.2861 h, 1000 ppm | 10000

Cc1cccc(C)c1 [m-xylene]
concentration in blood [ng/mL]
Conditions | rat [2] | rat [3] | rat [4] | rat [5] | rat [6]
0.5 h | 5380 | 154 | 2860 | 6020 | 3960
1 h | 9470 | 5860 | 2950 | 7020 | 3790
2 h | 12100 | 3840 | 8160 | 3450 | 25600
3 h | 15900 | 3760 | 8020 | 9500 | 5950
4 h | 16700 | 5030 | 9030 | 11400 | 9940

rat [7], dosed: m-xylene, 5000 ppm, dermal, duration: 4 hr, male, F344
Conditions | concentration in blood [ng/mL]
0.5 h | 154
1 h | 4110
2 h | 4350
3 h | 8850
4 h | 10500

CC(C)(O)CC(=O)O [3-hydroxy-3-methyl-butyrate]
human [8]
Conditions | amount in urine
6.255 h | 52.2
12.14 h | 81.7
18.19 h | 45.7
24.05 h | 43.6
30.19 h | 32.9
36.26 h | 24.2
42.12 h | 11.1
48.2 h | 19.7
305 s | 19.7

c1cc2ccc3cccc4ccc(c1)c2c34 [total 14C-pyrene]
rat [1], dosed: pyrene, male, Wistar, radiolabel
Conditions | concentration in blood [ng/mL]
0.2501 h, 200 mg/m^3, duration: 95 min | 1940
0.253 h, 500 mg/m^3, duration: 95 min | 16900
0.263 h, 800 mg/m^3, duration: 95 min | 41000
0.5176 h, 500 mg/m^3, duration: 95 min | 14700
0.5339 h, 800 mg/m^3, duration: 95 min | 41000
0.8638 h, 800 mg/m^3, duration: 95 min | 43500
0.87 h, 500 mg/m^3, duration: 95 min | 12400
0.875 h, 200 mg/m^3, duration: 95 min | 1190
1.216 h, 500 mg/m^3, duration: 95 min | 9070
1.222 h, 800 mg/m^3, duration: 95 min | 42700
1.227 h, 200 mg/m^3, duration: 95 min | 1020
1.722 h, 500 mg/m^3, duration: 95 min | 6760
1.724 h, 800 mg/m^3, duration: 95 min | 34600
1.733 h, 200 mg/m^3, duration: 95 min | 990
2.225 h, 500 mg/m^3, duration: 95 min | 5300
2.235 h, 800 mg/m^3, duration: 95 min | 30300
2.245 h, 200 mg/m^3, duration: 95 min | 837
2.901 h, 200 mg/m^3, duration: 95 min | 773
2.91 h, 800 mg/m^3, duration: 95 min | 24100
2.926 h, 500 mg/m^3, duration: 95 min | 4130
3.568 h, 800 mg/m^3, duration: 95 min | 21000
3.582 h, 200 mg/m^3, duration: 95 min | 714
3.588 h, 500 mg/m^3, duration: 95 min | 3380
4.567 h, 800 mg/m^3, duration: 95 min | 15500
4.569 h, 200 mg/m^3, duration: 95 min | 695
4.577 h, 500 mg/m^3, duration: 95 min | 3050
6.023 h, 800 mg/m^3, duration: 95 min | 11100
6.027 h, 500 mg/m^3, duration: 95 min | 2510
7.481 h, 800 mg/m^3, duration: 95 min | 9810
32 min, 200 mg/m^3, duration: 95 min | 1460
34 s, 500 mg/m^3, duration: 95 min | 15900
79 s, 200 mg/m^3, duration: 95 min | 2240

rat [1], dosed: pyrene, male, Wistar, radiolabel, during exposure
Conditions | concentration in blood [ng/mL]
-28 s, 800 mg/m^3, duration: 95 min | 40700
-1.353 h, 200 mg/m^3, duration: 95 min | 659
-1.349 h, 500 mg/m^3, duration: 95 min | 2480
-1.122 h, 500 mg/m^3, duration: 95 min | 6670
-1.119 h, 800 mg/m^3, duration: 95 min | 8210
-1.09 h, 200 mg/m^3, duration: 95 min | 1400
-0.7764 h, 800 mg/m^3, duration: 95 min | 19900
-0.7622 h, 200 mg/m^3, duration: 95 min | 2040
-0.7591 h, 500 mg/m^3, duration: 95 min | 10200
-0.4362 h, 800 mg/m^3, duration: 95 min | 29200
-0.434 h, 200 mg/m^3, duration: 95 min | 2250
-0.4242 h, 500 mg/m^3, duration: 95 min | 12700

CC(C)(O)CC(=O)O [3-hydroxy-3-methyl butyrate]
rat [9]
Conditions | amount in urine
6.001 h | 0.652
12.07 h | 0.695
18.1 h | 0.787
24.1 h | 0.425
30 h | 0.178
36.09 h | 0.517
42.12 h | 0.736
48.11 h | 0.23

C=CC#N [acrylonitrile]
rat [7], dosed: acrylonitrile, inhalation, duration: 3 hr, male, Sprague-Dawley
Conditions | concentration in blood [ng/mL]
0.103 h, 186 ppm | 329
0.1717 h, 291 ppm | 588
0.1772 h, 186 ppm | 250
0.1774 h, 254 ppm | 263
0.2565 h, 291 ppm | 287
0.2613 h, 254 ppm | 235
0.2676 h, 186 ppm | 115
90 s, 254 ppm | 1640
94 s, 291 ppm | 1960
110 s, 186 ppm | 911
337 s, 291 ppm | 926
345 s, 254 ppm | 473

rat [7], dosed: acrylonitrile, iv, male, Fisher 344 CDF(F344)/CrlBR
Conditions | concentration in blood [ng/mL]
0.1675 h, 84 mg/kg | 28200
0.1682 h, 3.4 mg/kg | 740
0.1683 h, 55 mg/kg | 27200
0.1717 h, 47 mg/kg | 13400
0.2068 h, 55 mg/kg | 21000
0.208 h, 3.4 mg/kg | 430
0.2102 h, 47 mg/kg | 11800
0.2128 h, 84 mg/kg | 27300
0.2495 h, 3.4 mg/kg | 259
0.2506 h, 55 mg/kg | 17400
0.2512 h, 84 mg/kg | 22400
0.2575 h, 47 mg/kg | 10900
0.5008 h, 55 mg/kg | 6770
0.5014 h, 3.4 mg/kg | 140
0.5026 h, 47 mg/kg | 3040
0.5056 h, 84 mg/kg | 11300
0.6636 h, 55 mg/kg | 3100
0.6706 h, 47 mg/kg | 1600
0.6711 h, 84 mg/kg | 6700
0.9964 h, 55 mg/kg | 393
1.005 h, 47 mg/kg | 287
1.006 h, 84 mg/kg | 1590
1.248 h, 55 mg/kg | 396
1.25 h, 47 mg/kg | 244
1.25 h, 84 mg/kg | 532
182 s, 3.4 mg/kg | 4950
183 s, 55 mg/kg | 71400
188 s, 84 mg/kg | 156000
196 s, 47 mg/kg | 52800
303 s, 55 mg/kg | 47200
306 s, 3.4 mg/kg | 3110
307 s, 84 mg/kg | 88300
309 s, 47 mg/kg | 38100

O=C(O)C(=O)O [Oxalic acid]
concentration in urine [ng/mL]
Conditions | 0 h | 2 h | 4 h | 8 h | 24 h | 48 h
Rat [10] | 63000 | – | – | 71100 | 99300 | 133000
Rat [12] | 63600 | 78100 | 108000 | 98200 | 103000 | 224000
Rat [13] | 53400 | – | 133000 | – | 68000 | 72600
Rat [14] | 63800 | 26200 | – | – | 88700 | 130000

concentration in urine [ng/mL], Rat [11]
Conditions | 0 h | 4 h | 8 h | 24 h | 48 h
40 mg/kg | 74600 | 52700 | 63500 | 89100 | 116000
100 mg/kg | 64800 | 105000 | – | 108000 | 154000

CCc1ccccc1 [ethylbenzene]
rat [7], dosed: ethylbenzene, 50 ppm, inhalation, duration: 4 hr
Conditions | concentration in blood [ng/mL]
0.4948 h | 531
0.9897 h | 315
1.498 h | 193
1.993 h | 146
272 s | 821

human [15]
Conditions | concentration in blood [ng/mL]
0.4921 h | 254
0.9902 h | 197

human [15], during exposure
Conditions | concentration in blood [ng/mL]
-1.491 h | 518
-0.514 h | 497

O=C[O-] [formate]
rat [7], dosed: methanol, 100 mg/kg, iv, male, CDF(F344)/CrlBR
Conditions | concentration in blood [ng/mL]
0.1321 h | 3240
0.4419 h | 3230
0.9757 h | 3130
1.457 h | 3580
1.923 h | 2560
2.94 h | 2070
4.456 h | 1030
5.99 h | 73.9
7.984 h | 1330
119 s | 740
